Bioassay records as filed in PubChem BioAssay.
ANO1 block – TMEM16A chloride channel inhibitors, primary screen, cell-based, HTS. HEK293 TMEM16A/YFP iodide influx fluorescence, ionomycin. normalized B-score (activity score, 25-100; higher = stronger inhibition) at 10 µM. 310,000 tested, 1.2% active. Anoctamin-1 (Mus musculus), Q8BHY3. AID 588511, 2011;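 active = ratio plate-corrected score three or more library SD toward inhibition, starting fluorescence score within five deviations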;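 note: score derived from kinetic fluorescence span divided by baseline fluorescence per well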
ANO1 activ – TMEM16A chloride channel activators or potentiators, primary screen, cell-based, HTS | Anoctamin-1 (Mus musculus), Q8BHY3 | HEK293 TMEM16A/YFP-H148Q/I152L, iodide quench fluorescence; hits give low values | B-score at 10 µM | 340,000 tested, 0.3% active | AID 623877, 2012;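 active = fluorescence-ratio B-score plate-corrected deviation score at least 3 library SD below zero, with starting fluorescence score within 5 deviations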;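 note: channel opened by trigger with iodide after compound preincubation; score built on the fluorescence ratio of max minus min over baseline; more negative score means more quench and so TMEM16A activation or potentiation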
MT1-MMP act inh – blockers of MT1-MMP proenzyme processing, primary screen, HT1080 RFP-PRO-GFP cells, GFP/RFP fluorescence | GFP/RFP ratio fluorescence, overnight; percent of plate control window, DMSO zero | GFP/RFP ratio change, % at 20 µM | 360,000 tested, 0.061% active | AID 651647, 2012;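 active = GFP/RFP ratio change of at least 30% with cell ATP level not reduced by more than half and red fluorescence within 50% of control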
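Material – HT1080 RFP-PRO-GFP cells · Control set – DMSO wells and RFP-L50D-GFP cells · Incubation – overnight cell settling, then overnight compound exposure, 37 °C, 5% CO2 · Compound dosing – single-point 20 µM compound, 1% DMSO · Read-out – GFP/RFP fluorescence ratio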
DAGLB inhibitor – DAGLB lipase inhibitors, primary screen, biochemical, fluorescence, HTS. HEK293T DAGLB membrane lysate, EnzChek fluorogenic substrate. inhibition, % at 5.17 µM. 340,000 tested, 0.059% active. AID 504411, 2011; in the data active = inhibition above about 34%
Target sequence (Q8NCG7 whole entry, looked up): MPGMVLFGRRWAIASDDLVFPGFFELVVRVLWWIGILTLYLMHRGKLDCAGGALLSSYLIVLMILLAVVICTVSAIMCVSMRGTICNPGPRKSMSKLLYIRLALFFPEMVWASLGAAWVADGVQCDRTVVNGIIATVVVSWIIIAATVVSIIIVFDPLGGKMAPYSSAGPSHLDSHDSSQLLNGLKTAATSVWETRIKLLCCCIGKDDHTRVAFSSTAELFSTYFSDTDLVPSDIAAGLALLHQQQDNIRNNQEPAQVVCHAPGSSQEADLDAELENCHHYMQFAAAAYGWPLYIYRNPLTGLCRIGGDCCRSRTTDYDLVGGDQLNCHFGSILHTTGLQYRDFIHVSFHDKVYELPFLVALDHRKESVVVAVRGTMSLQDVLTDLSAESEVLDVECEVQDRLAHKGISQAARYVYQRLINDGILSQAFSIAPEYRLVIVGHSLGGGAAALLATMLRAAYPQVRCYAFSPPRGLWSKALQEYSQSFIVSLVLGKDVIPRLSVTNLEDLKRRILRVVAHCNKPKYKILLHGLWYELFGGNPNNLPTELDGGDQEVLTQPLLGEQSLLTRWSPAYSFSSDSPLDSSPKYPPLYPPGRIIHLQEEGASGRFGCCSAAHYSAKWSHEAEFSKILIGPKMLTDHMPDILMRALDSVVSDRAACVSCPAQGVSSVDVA
Large screens that a line does not name were inactive. Compounds with a hit are over-represented: about 1.3% of the library has one in this group of screens.

CC(=O)Nc1ccc(S(=O)(=O)NCC(=O)N2CCN(S(=O)(=O)c3cccs3)CC2)cc1	ANO1 activ -15 (no result: ANO1 block)
CCCc1cc(=O)[nH]c(SCC(=O)NC2(C#N)CCCCC2)n1	none (no result: ANO1 block)
C[C@@H]1CN([C@@H](C)CO)C(=O)CCCn2nncc2CO[C@H]1CN(C)C(=O)Nc1ccccc1F	none (no result: ANO1 block, ANO1 activ)
CC(NC(=O)Cn1ncc(Cl)c(Cl)c1=O)C12CC3CC(CC(C3)C1)C2 (stereo not given)	ANO1 block 100
COC(=O)[C@H](Cc1ccccc1)NC(=O)Cn1ccc(NC(=O)OCc2ccccc2)nc1=O	none (no result: ANO1 block)
Cn1c(=O)c2[nH]c(Cc3cccc4ccccc34)nc2n(C)c1=O	none (no result: ANO1 block)
CC(C)N(C(=O)CSc1ncnc2sc(-c3ccccc3)cc12)C(C)C	ANO1 block 25
CC1(c2ccc(OC(F)F)cc2)NC(=O)N(/N=C/c2c(O)ccc3ccccc23)C1=O (stereo not given)	ANO1 activ -4.7
COc1cc(/C=N/NC(=S)NC2CC3CC2C2C=CCC32)ccc1O (stereo not given)	ANO1 block 100
Cc1cc(NC(=O)COC(=O)C(Nc2ccc(C(F)(F)F)cc2Cl)C(C)C)no1 (stereo not given)	ANO1 block 100
CC(=O)c1c(C)[nH]c(C(=O)Nc2c(C)n(C)n(-c3ccccc3)c2=O)c1C	ANO1 block 100
COc1ccc(N(CC(O)Cn2c3ccccc3c3ccccc32)S(=O)(=O)c2ccccc2)cc1 (stereo not given)	ANO1 activ -4.8
O=C1c2ccccc2C(Nc2ccc(F)c(Cl)c2)N1Cc1ccco1 (stereo not given)	ANO1 activ -22
COc1ccc(C(=O)C2CCCN(Cc3ccc4nonc4c3)C2)cc1F (stereo not given)	ANO1 block 25
CCN(c1ccccc1)S(=O)(=O)c1ccc(NC(=O)c2nc(S(C)(=O)=O)ncc2Cl)cc1	ANO1 activ -7.6
COC(=O)c1c(C)[nH]c(C)c1-c1cccc([N+](=O)[O-])c1	ANO1 activ -7.7
COc1ccc(-n2c(C)ccc2-c2ccccc2)cn1	ANO1 activ -4.8
COc1cccc(C(=O)O)c1OS(=O)(=O)c1ccc(C)cc1	none (no result: ANO1 block, ANO1 activ)
Cc1ccc(C2=CC(=O)C[C@H](c3ccc(Cl)cc3)C2)cc1	none (no result: ANO1 block)
CN(C)c1c([N+](=O)[O-])ncn1C	ANO1 activ -9.6
CN1C[C@@H]2[C@@H]3C(=O)N(Cc4ccccc4)C(=O)[C@@H]3[C@](Cc3ccccc3)(C1=O)N2C(=O)c1ccc(Br)cc1	none (no result: ANO1 block)
CCCCn1c(NC(=O)c2ccc(F)cc2)c(C#N)c2nc3ccccc3nc21	ANO1 block 100 (no result: ANO1 activ, MT1-MMP act inh, DAGLB inhibitor)
COC(=O)c1cc(NC(=S)Nc2cc(Cl)cc(Cl)c2)cc(C(=O)OC)c1	ANO1 block 100
CC1NC(=O)c2cc3ccccc3cc2-n2c1nc1ccccc1c2=O (stereo not given)	none (no result: ANO1 block, ANO1 activ)
c1ccc(-c2nc(NCCCn3ccnc3)c3oc4ccccc4c3n2)cc1	none
CC(Oc1ccc(F)cc1)C(=O)N(CCC1=CCCCC1)c1c(N)n(Cc2ccccc2)c(=O)[nH]c1=O (stereo not given)	none
CC(=O)Oc1ccc(CC(C(=O)O)N2C(=O)c3ccccc3C2=O)cc1 (stereo not given)	none
Cc1ccccc1OCCC(=O)OCC(=O)c1c(N)n(CC(C)C)c(=O)n(C)c1=O	none
O=C(N/N=C/c1cc([N+](=O)[O-])ccc1O)c1cc(-c2ccccc2)nc2ccccc12	ANO1 block 25
O=c1c(-c2ccco2)nc2ccccc2n1C(c1ccccc1)c1nc2ccccc2[nH]1 (stereo not given)	none (no result: ANO1 block, ANO1 activ, DAGLB inhibitor)
COC(=O)c1cccc(NC(=S)Nc2ccc(Cl)c(Cl)c2)c1	ANO1 block 100
Cc1ccc(CSCC(=O)Nc2ccccc2C(=O)O)cc1	none
N#CC1=C(N)NC(SCC(=O)Nc2ccc(Br)cc2)=C(C#N)C12CCCCC2	ANO1 block 100
Cc1cc(NC(=O)CSc2nnc(-c3ccncc3)n2C)n(-c2ccccc2)n1	ANO1 activ -4.9
O=c1c2c3c(sc2nc2sc(C4CC4)nn12)CCCC3	ANO1 block 25
CCOC(=O)CNC(=O)C1(NC(=O)CNC(=O)OCc2ccccc2)CCCC1	none (no result: ANO1 block)
CCOCCCNC(=S)N1CCN(c2nc(-c3ccccc3)cs2)CC1	none
O=C(Nc1nnc(-c2ccc3c(c2)CCCC3)o1)C1COc2ccccc2O1 (stereo not given)	ANO1 block 25
COc1ccc(CC(=O)N/N=C/c2cccn2-c2ccc([N+](=O)[O-])cc2)cc1OC	ANO1 activ -12
Cc1ccc(S(=O)(=O)N2C[C@H]3C(=O)C[C@@H](c4ccccc4)N(S(=O)(=O)c4ccc(C)cc4)[C@H]3C[C@H]2c2ccc(Cl)cc2)cc1	none (no result: ANO1 block, ANO1 activ)
Cc1cc(Oc2cccc3c2S(=O)(=O)N(C2CCCC2)CC(COCc2ccccc2)O3)cc(C)c1C (stereo not given)	none (no result: ANO1 block, ANO1 activ)
COc1ccccc1-c1cc(C(=O)N/N=C/c2sccc2C)c2ccccc2n1	none
Cc1sc2ncnc(N3CCC(C(=O)NNC(=O)COc4cccc(C(F)(F)F)c4)CC3)c2c1C	ANO1 block 100
N#CC1=C(N)NC(SCC(=O)c2ccccc2)=C(C#N)C12CCCC2	none
O=C(CCc1ccc(Oc2cc([N+](=O)[O-])cc([N+](=O)[O-])c2)cc1)N1CCCCCC1	none
O=C(NCCC1=CCCCC1)c1ccc(Cl)c(S(=O)(=O)N2CCOCC2)c1	none
CCC1(c2ccc(F)cc2)NC(=O)N(CC(=O)NCC(=O)Nc2cccc(C)c2C)C1=O (stereo not given)	ANO1 block 25
COc1ccc([C@H]2CC(=O)C=C(c3cc(OC)ccc3OC)C2)cc1	none (no result: ANO1 block)
O=C(CNC(=O)c1cccc(Cl)c1)NCCCSc1ccccc1	none
Cc1ccc(S(=O)(=O)N2[C@@H](c3cccc(Cl)c3)C(C(=O)O)=CC[C@H]2c2cccc(Cl)c2)cc1	ANO1 block 100
COc1ccc(CCNC(=O)C(=O)NCC2CCCN2S(=O)(=O)c2ccccc2)cc1OC (stereo not given)	ANO1 block 25
O=S(=O)(NCc1ccc(F)cc1)c1ccc(Br)cc1Br	none (no result: ANO1 block)
CN(C)c1ccc(N=Nc2ccccc2C(=O)OCC(=O)NC2CCCC2)cc1	none
COc1ccc(Cn2nnc(C(=O)Nc3ccc(F)cc3)c2N)cc1	none
CCC1(c2ccc(F)cc2)NC(=O)N(CC(=O)Nc2cc(C)on2)C1=O (stereo not given)	ANO1 activ -39 (no result: ANO1 block)
Cc1nc(-c2ccc(S(=O)(=O)Nc3cccc(S(N)(=O)=O)c3)s2)cs1	none (no result: DAGLB inhibitor)
COc1ccc(CCNC(=O)c2ccc(CN3CCC(Cc4ccccc4)CC3)cc2)cc1OC	ANO1 activ -6.9
CCN1CCC[C@H]1CNCCCn1cnc2c(SC)ncnc21	none (no result: ANO1 block, ANO1 activ)
O=C(Cn1c(=O)oc2ccccc21)Nc1ccc(S(=O)(=O)N2CCCCC2)cc1	ANO1 activ -6.5
COc1ccc(OCC(=O)NNC(=O)C2CCN(c3ncnc4sc(C)c(C)c34)CC2)cc1	none (no result: ANO1 block)
O=C(Nc1ccccc1)c1nnsc1S(=O)c1ccc(Cl)cc1 (stereo not given)	ANO1 activ -9.3
O=C(c1ccc(COc2ccc(Cl)cc2)o1)N1CCN(Cc2ccc3c(c2)OCO3)CC1	ANO1 block 25
